# Reference: PMC3979326 (Science signaling, 2012)
# Square brackets hold non-standard residues; d marks the D form. Ends that are not written are not given here. pY = N[C@@H](Cc1ccc(OP(=O)(O)O)cc1)C(=O)O
# Experiments:
# [1] = tested on: Gβγ-mediated activation of Akt via PI3Kβ; test: Gβγ-mediated Akt activation; format: cell-based; details: for effect on Gβγ-mediated increase in Akt phosphorylation at Thr308: 30 μM peptide, Fig. 5A, fig. S7A; for effect on Gβγ-dependent activation of Akt (need for cell entry): fig. S7C, labeled versus unlabeled peptide
# How it was run: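 HEK 293 cells were grown in DMEM with 10% FBS and transfected with human p85α, myc-p110β, myc-Akt, with or without FLAG-Gβ1 and HA-Gγ2. After overnight serum starvation, cells received myristoylated peptide (30 µM final, from DMSO stock) or TGX-221 (50 nM) for 30 min before lysis. Anti-myc immunoprecipitates were blotted for Akt and pT308-Akt, and the pAkt:total Akt ratio was quantified.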
# [2] = tested on: EGF-dependent activation of Akt (RTK-mediated activation of PI3Kβ); test: EGF-dependent Akt activation; format: cell-based; details: intact cells, cell line not named; fig. S7B
# [3] = tested on: PC3 cells (PTEN-null prostate cancer); test: MTT proliferation, PC3 cells; format: cell-based; details: 30 μM peptides, 200 nM TGX221, means ± SEM of three experiments, Fig. 6A
# [4] = tested on: 532KK-DD mutant PI3Kβ; test: Lipid kinase activity, 532KK-DD mutant PI3Kβ; format: biochemical, human; details: pY (substrate stock 900 nM); compared with wild-type; Fig. 1F, S4A, S4B
# How it was run: (§1)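 Recombinant PI3Kβ from baculovirus-infected insect cells was assayed on lipid vesicles at 1 mg/ml final (5% PIP2, 20% PS, 45% PE, 15% DOPC, 10% cholesterol, 5% sphingomyelin, by weight). Threefold enzyme stocks were 75 nM in Hepes pH 7.5, MgCl2, EDTA. Threefold substrate stocks carried 900 nM RTK-pY and/or 1.5 µM Gβ1γ2. The read-out was 32P-PIP3 captured on nitrocellulose, washed in 1 M NaCl/1% phosphoric acid.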
# [5] = tested on: p110β–Gβ-p85α-icSH2–Gγ-C68S fusion heterotrimer; test: Lipid kinase activity, fusion heterotrimer; format: biochemical, human; details: fig. S3A
# [6] = tested on: loop-swap mutant PI3Kβ; test: Lipid kinase activity, loop-swap mutant PI3Kβ; format: biochemical, human; details: pY (substrate stock 900 nM); compared with wild-type; Fig. 1F, S4A, S4B
# How it was run: as §1
# [7] = tested on: 532KK-DD mutant PI3Kβ in HEK 293E cells; test: Gβγ-mediated Akt activation, 532KK-DD mutant PI3Kβ; format: cell-based, human; details: myc-Akt, Western blot, Fig. 2A
# How it was run: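 HEK 293E cells were transfected with human p85α, mutant myc-p110β and myc-Akt, with or without FLAG-Gβ1 and HA-Gγ2, then serum-starved overnight. After anti-myc immunoprecipitation, pT308-Akt and total Akt were blotted and quantified by densitometry or infrared imaging. The pAkt:total Akt ratio is expressed as percent of basal.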
# [8] = tested on: wild-type PI3Kβ; test: Lipid kinase activity, wild-type PI3Kβ from insect cells; format: biochemical, human; details: no pY; Fig. 1F
# How it was run: as §1
# [9] = tested on: p110β with p85-i or p85-ic; test: Activity of p110β with p85 truncation constructs; format: biochemical; details: p85-i (iSH2 only) or p85-ic (iSH2-cSH2); fig. S9
# [10] = tested on: p110β; details: ref [7]; cited from earlier work
# [11] = tested on: PLC-β; test: Gβγ-mediated PLC-β activation in cells; format: cell-based; details: COS-7 cells, 30 μM, 30 min before LiCl; [3H]inositol phosphates; fig. S8C
# How it was run: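 COS-7 cells were transiently transfected with or without Gβγ plasmids. Reactions were stopped with ice-cold 50 mM formic acid and neutralised with 150 mM NH4OH after lysis. [3H]inositol phosphates were isolated on Dowex columns and quantified.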
# [12] = tested on: p110β protein; test: Abundance of p110β protein in cells; format: cell-based; details: Fig. 5, C and D
# [13] = tested on: NIH3T3 cells transfected with p110β and p85α (PI3Kβ-dependent transformation); test: Soft agar colony formation, PI3Kβ-transfected NIH3T3 cells; format: cell-based
# [14] = tested on: LPA-stimulated Akt phosphorylation in NIH3T3 cells; test: LPA-stimulated Akt activation; format: cell-based; details: 30 μM peptide, 10 nM LPA for 5 min, Western blot, Fig. 5B
# [15] = tested on: p110β–Rab5 binding; test: Rab5 pulldown assay; details: GST-Rab5 pulldown; fig. S8, E and F
# How it was run: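 HEK 293T cells were transfected with wild-type or mutant myc-p110β plus p85α. Lysates were incubated with GTPγS-Rab5 or GST beads, washed, and bound proteins blotted.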
# [16] = tested on: NIH3T3 cells transfected with p110β and p85α; test: Focus formation assay, PI3Kβ-transfected NIH3T3 cells; format: cell-based; details: 30 μM peptide; two weeks; crystal violet; Fig. 5D
# How it was run: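 NIH 3T3 cells were plated at 2×10^5 cells/well and transfected with myc-p110β and p85α plasmids. Cells were grown two weeks with medium changed every two days, with myristoylated peptide at 30 µM in the medium throughout. Cells were then fixed and stained with crystal violet, and foci were counted per well.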
# [17] = tested on: adenylyl cyclase 2; test: Adenylyl cyclase assay, synergistic activation by Gβγ and Gαs; format: biochemical; details: 30 μM; 20 nM each Gαs and Gβγ; Sf9 membranes; 10 min at 30°C; fig. S8B
# [18] = tested on: PC3 cells; test: Boyden chamber chemotaxis, PC3 cells; format: cell-based; details: 10% FBS, 20 μM (Fig. 6C legend), three experiments
# How it was run: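 PC-3 cells (5×10^4) were seeded on inserts with 8.0 µm pores. The upper chamber held serum-free medium with DMSO or myristoylated test peptide. The lower chamber held medium with 10% FBS plus DMSO or peptide.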
# [19] = tested on: NIH3T3 cells transfected with plasmid encoding PI3Kβ; test: Proliferation of PI3Kβ-transfected NIH3T3 cells; format: cell-based; details: fig. S7D
# [20] = tested on: p101–p110γ dimer; test: Gβγ-dependent activation of class IB PI3K; details: fig. S8A
# [21] = tested on: NIH3T3 cells expressing p110β and p85α; test: Boyden chamber migration, PI3Kβ-expressing NIH3T3 cells; format: cell-based
# [22] = tested on: NIH3T3 cells transfected with 12V-Ras; test: Soft agar colony formation, oncogenic Ras; format: cell-based; details: Fig. 5E
# How it was run: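 Transfected NIH 3T3 cells were grown in DMEM with 10% calf serum. Two days after transfection, 2,500 cells/well were plated in 0.3% top agar over 0.6% bottom agar. Myristoylated peptide was present at 30 µM in both gels and the medium. Colonies were counted 3 weeks later.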
# [23] = tested on: PC3 cells co-cultured with macrophages; test: Collagen invasion assay, macrophage-dependent PC3 invasion; format: cell-based; details: collagen I gel, 24 hours, confocal microscopy; two experiments; Fig. 6D
# How it was run: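 BAC-1.2F5 macrophages and PC-3 cells were vitally labelled with red and green CellTracker dyes and co-cultured at 2.5:1. After attachment, cells were overlaid with collagen I gel and incubated 24 h with or without test peptide. Invasion into the 3D gel was quantified by laser scanning confocal detection of dye fluorescence.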
# [24] = tested on: p101–p110γ dimer (PI3Kγ); test: Lipid kinase activity, immunopurified p101–p110γ, Gβγ-stimulated; format: biochemical; details: 1 μM p110β-peptide or QEHA, 10 μM SIGK; 200 nM Gβγ; lipid kinase assay
# How it was run: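 Peptides were prepared in 20 mM Tris-HCl pH 7.4, 10 mM NaCl: test peptide 1 µM, scrambled 1 µM, SIGK 10 µM, QEHA 1 µM. Each was preincubated with 200 nM recombinant lipidated Gβγ for 30 min on ice, then with lipid vesicles 10 min on ice. Immunopurified PI3Kγ was added for 10 min before the kinase assay. Data are means ± SEM of triplicates, representative of two to three experiments.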
# [25] = tested on: PLCβ3; test: In vitro Gβγ-mediated activation of PLCβ; format: biochemical; details: PLCβ3 1 nM, 10 min at 30°C, [3H]PIP2; fig. S8D
# How it was run: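 Reactions used recombinant PLCβ3 with a range of peptide concentrations, with or without 200 nM Gαq and with or without Gβγ. Buffer was 20 mM Hepes pH 7.2, 70 mM KCl, 3 mM EGTA, 10 mM NaF, 20 µM AlCl3, 5 mM MgCl2. Substrate was 33 µM PIP2/333 µM PE with [3H]PIP2, free Ca2+ 200 nM. Reactions were stopped with 10% TCA plus BSA, and supernatant counted by scintillation.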
compound,measurement,setting,value
"Cc1cc(C(C)Nc2ccccc2)c2nc(N3CCOCC3)cc(=O)n2c1 (stereo not drawn) [TGX221, reference compound]",effect on Gβγ-dependent Akt activation (TGX-221),"[1]; HEK 293E cells with p110β, p85α, myc-Akt, Gβ1γ2, TGX-221 50 nM, 30 min, fig. S5A",specifically inhibited
same,effect on EGF-dependent activation of Akt,[2],substantial inhibitory effect
same,effect on PC3 cell proliferation,[3],unaffected
ESDGG[pY]MDMSKDESID[pY]VPMLDMKGDIKYADIE,activation of mutant PI3Kβ by pY (532KK-DD),[4],activated to a similar extent
same,stimulation of fusion heterotrimer,[5],could be stimulated
same,activation of mutant PI3Kβ by pY (loop-swap),[6],activated to a similar extent
"Gβγ: Recombinant human Gβ1, N-terminally hexahistidine-tagged bovine wild-type Gγ2",stimulation of fusion heterotrimer,[5],could be stimulated
same,"Akt activation in presence of exogenous Gβγ, 532KK-DD mutant",[7],complete loss of Akt activation
same,PI3Kβ activation by Gβγ in the absence of pY,[8],activated PI3Kβ in the absence of pY
same,"pT308-Akt in presence of exogenous Gβγ, wild-type PI3Kβ","[1]; HEK 293E cells, wild-type PI3Kβ, myc-Akt, Western blot, Fig. 2A",marked increase
same,stimulation of p110β associated with p85-i or p85-ic,[9],stimulates p110β
same,stimulation of p110β in the absence of p85,[10],stimulates p110β
KAAEIASSDSANVSSRGGKKFLPV [myristoylated p110β-peptide],effect on Gβγ-mediated activation of PLC-β in cells,[11],no effect
same,effect on abundance of p110β protein,[12],did not reduce the abundance of p110β protein
same,"effect on PI3Kβ-dependent transformation, soft agar colony formation","[13]; 30 μM peptide in gels and media, colonies counted after 3 weeks, Fig. 5C",inhibited
same,effect on LPA-stimulated increase in Akt phosphorylation at Thr308,[14],completely inhibited
same,effect on binding of p110β to Rab5,[15],no effect
same,"effect on PI3Kβ-dependent transformation, focus formation",[16],inhibited
same,effect on synergistic activation of adenylyl cyclase by Gβγ and Gαs,[17],no effect
same,effect on chemotaxis of PC3 cells toward serum,[18],inhibited the chemotaxis
same,effect on Gβγ-mediated increase in Akt phosphorylation at Thr308,"[1]; 30 min, Western blot",completely inhibited
same,effect on Gβγ-dependent activation of Akt (need for cell entry),[1]; listed as myristoylated,inhibited Gβγ-dependent activation of Akt
same,effect on proliferation of PI3Kβ-transfected NIH3T3 cells,[19],neither the myristoylated peptide nor pertussis toxin inhibited the proliferation
same,effect on Gβγ-dependent activation of class IB PI3K (p101–p110γ),[20],no effect
same,effect on enhanced migration of PI3Kβ-transfected NIH3T3 cells,"[21]; Boyden chamber towards 10% FBS, 24 hours, 30 μM, Fig. 5F",blocked the enhanced migration
same,effect on EGF-dependent activation of Akt,[2],no effect
same,effect on PC3 cell proliferation,[3],proliferation was inhibited
same,effect on cellular transformation by oncogenic Ras,[22],no effect
same,effect on macrophage-dependent PC3 cell invasion,[23],blocked
KAAEIASSDSANVSSRGGKKFLPV [p110β-peptide],effect on Gβγ-mediated activation of p101–p110γ dimers,[24],no effect on Gβγ-mediated activation of p101–p110γ dimers
same,effect on Gβγ-dependent activation of Akt (need for cell entry),[1]; listed as unlabeled peptide,no such effect
same,effect on Gβγ-mediated activation of PLC-β in vitro,[25],no effect
"NGAEKVGSADSKSIAFVSLKARSP [myristoylated scrambled peptide, reference compound]",effect on LPA-stimulated increase in Akt phosphorylation at Thr308,[14],minimal effects
same,"effect on PI3Kβ-dependent transformation, focus formation",[16],"but not the myristoylated scrambled peptide, inhibited"
same,effect on Gβγ-mediated increase in Akt phosphorylation at Thr308,"[1]; 30 min, Western blot",minimal effects
same,effect on PC3 cell proliferation,[3],unaffected
QEHAQEPERQYMHIGTMVEFAYALVGK,effect on Gβγ-mediated activation of p101–p110γ dimers,[24],inhibited
SIGKAFKILGYPDYD,effect on Gβγ-mediated activation of p101–p110γ dimers,[24],inhibited
pertussis toxin [reference compound],effect on wild-type p110β-enhanced transformation,"[13]; pertussis toxin, NIH3T3 cells, fig. S6, B and C",inhibited
same,effect on proliferation of PI3Kβ-transfected NIH3T3 cells,[19],neither the myristoylated peptide nor pertussis toxin inhibited the proliferation
same,effect on wild-type p110β-enhanced migration,"[21]; pertussis toxin, fig. S6, B and C",inhibited
same,effect on PC3 cell proliferation,[3],proliferation was inhibited
